Drawing on ChEMBL document CHEMBL1833880, “Biologically active arborinane-type triterpenoids and anthraquinones from Rubia yunnanensis” (J Nat Prod, 2011), this text covers Activity, IC50 and MIC50 for 13 molecules.

The structures appear in SMILES notation. In brackets after ≈: the same amount, converted by molar mass. Activity calls are given as the source filed them. The rule behind the calls is not given here. Where only a bound is given, the exact number is not on record here.

Experiment [1] deals with SMMC-7721. The experiment in a line: Cytotoxicity against human SMMC7721 cells at >10 uM after 48 hrs by SRB assay. The experiment is classed as functional, cell-based. (In general: In SRB staining, fixed cells bind dye roughly in proportion to their protein.)
In experiment [2] the test system is A549. Description: Cytotoxicity against human A549 cells after 48 hrs by SRB assay. As to conditions: A549, 48 h. The experiment is classed as functional, cell-based. In short, it runs like this: (§1)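 Cells plated 24 h, then exposed to serial dilutions up to 20 μg/mL for 48 h at 37 °C in 5% CO2. They were fixed with cold 50% TCA for 1 h at 4 °C, stained with 0.4% SRB in 1% acetic acid for 15 min, and the bound dye was dissolved in 10 mM Tris base. Absorbance was read at 560 nm. IC50 was taken from triplicate tests.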

Experiment [3] deals with HeLa. Description: Cytotoxicity against human HeLa cells at >10 uM after 48 hrs by SRB assay. The experiment is classed as functional, cell-based.
Experiment [4] has as its system HeLa. The experiment in a line: Cytotoxicity against human HeLa cells after 48 hrs by SRB assay. The experiment is classed as functional, cell-based. The method, boiled down: as §1
A further experiment has as its system Candida albicans. The experiment in a line: microbe, parasite or virus in culture. The format is functional. As to conditions: CGMCC 2.2086, 24 h.
The subject of the next experiment is Staphylococcus aureus. The experiment in a line: Antibacterial activity against Staphylococcus aureus CGMCC1.2465 after 24 hrs by turbidimetric method. The experiment is classed as functional. As to conditions: for MIC50: CGMCC1.2465, 24 h. In short, it runs like this: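 Inoculum was adjusted by OD620 to McFarland 0.5 and diluted to 1 × 10^6 cfu/mL. It was exposed to serial dilutions up to 25 μg/mL in Mueller-Hinton broth at 37 °C for 24 h, and absorbance was read at 620 nm. MIC50 was taken from triplicate tests. Ampicillin was the reference.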

For experiment [5], the system named is A549. Description: Cytotoxicity against human A549 cells at >10 uM after 48 hrs by SRB assay. The experiment is classed as functional, cell-based.
Experiment [6] deals with SMMC-7721. Description: Cytotoxicity against human SMMC7721 cells after 48 hrs by SRB assay. Particulars: SMMC-7721, 48 h. The experiment is classed as functional, cell-based. The method, boiled down: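 Cells seeded 24 h, then exposed to serial dilutions (top concentration 20 μg/mL) for 48 h at 37 °C, 5% CO2. Fixed with ice-cold 50% TCA at 4 °C for 1 h, stained 15 min with 0.4% SRB in 1% acetic acid, dye solubilized in 10 mM Tris base, absorbance at 560 nm. Triplicate; IC50 reported. Paclitaxel and camptothecin as positive controls.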

As to `CC(C)[C@@H]1C[C@@H](O)[C@H]2[C@@]1(C)CC[C@@]1(C)C3=CC[C@H]4C(C)(C)[C@@H](O)CC[C@]4(C)C3=CC[C@]21C` [RUBIYUNNANOL A], the result in the experiment with SMMC-7721 [1] was inactive. Moreover, the IC50 (commonly the point on the concentration scale where inhibition reaches its midpoint) is 9.8 µM in the experiment with A549 [2] and more than 10 µM in the experiment with HeLa [3].

In turn, `CC(=O)O[C@H]1C(=O)[C@@]2(C)[C@H]([C@H](OC(=O)c3ccccc3)[C@]3(O)C[C@H](OC(=O)[C@H](O)[C@@H](NC(=O)c4ccccc4)c4ccccc4)C(C)=C1C3(C)C)[C@]1(OC(C)=O)CO[C@@H]1C[C@@H]2O` [PACLITAXEL] showed an IC50 in the experiment with HeLa [4] of 0.6 µM.

With `CC(C)[C@@H]1CC=C2[C@@]1(C)CC[C@@]1(C)[C@H]3C(=CC[C@]21C)[C@@]1(C)CC[C@H](O)C(C)(C)[C@@H]1C[C@@H]3O` [RUBIYUNNANOL B], the outcome with SMMC-7721 [1] was inactive. Besides, the values for the IC50 in the experiment on A549 [2] and in the experiment with HeLa [4] were 8.2 µM and 5.3 µM, respectively.

`CC(=O)O[C@@H]1C[C@@H](C(C)C)[C@]2(CO)CC[C@@]3(C)[C@H]4C(=CC[C@]3(C)[C@@H]12)[C@@]1(C)CC[C@H](O)C(C)(C)[C@@H]1C[C@@H]4O` [RUBIARBONOL G]: the result in the experiment with SMMC-7721 [1] was inactive. For the same molecule, the MIC50 was 10.8 µM (≈ 5.58 µg/mL) in the experiment on Candida albicans and more than 25 µM against Staphylococcus aureus. The IC50 came out at 7 µM in the experiment on A549 [2] and 2.2 µM in the experiment with HeLa [4].

As to `CC(=O)OC[C@@]12CC[C@@]3(C)[C@H]4C(=CC[C@]3(C)[C@H]1[C@H](O)C[C@H]2C(C)C)[C@@]1(C)CC[C@H](O[C@@H]2O[C@H](CO[C@@H]3O[C@H](CO)[C@@H](O)[C@H](O)[C@H]3O)[C@@H](O)[C@H](O)[C@H]2O)C(C)(C)[C@@H]1C[C@@H]4O`, the outcome with SMMC-7721 [1] and in the experiment on A549 [5] was inactive. Besides, the IC50 in the experiment with HeLa [4] came to 2.2 µM.

Take `Clc1ccc(COC(Cn2ccnc2)c2ccc(Cl)cc2Cl)c(Cl)c1` (stereo not drawn) [MICONAZOLE NITRATE]: the MIC50 in the experiment on Candida albicans amounted to 0.9 µM.

As for `CC(=O)OC[C@H]1O[C@@H](Oc2cc3c(c(O)c2C)C(=O)c2ccc(O)cc2C3=O)[C@H](O[C@@H]2O[C@@H](C)[C@H](O)[C@@H](O)[C@H]2O)[C@@H](O)[C@@H]1O`, the outcome with SMMC-7721 [1] and with A549 [5] was inactive. This molecule gave an IC50 with HeLa [4] of 4.2 µM.

On to `CC1(C)S[C@@H]2[C@H](NC(=O)[C@H](N)c3ccccc3)C(=O)N2[C@H]1C(=O)O` [AMPICILLIN], for which the MIC50 against Staphylococcus aureus came out at 0.1 µM (≈ 0.0349 µg/mL).

`Cc1c(O)cc2c(c1O)C(=O)c1ccc(O)cc1C2=O`: the MIC50 against Staphylococcus aureus was determined as 21.5 µM (≈ 5.81 µg/mL).

With `CC(=O)O[C@@H]1C[C@@H](C(C)C)[C@]2(CO)CC[C@@]3(C)[C@H]4C(=CC[C@]3(C)[C@@H]12)[C@@]1(C)C=CC(=O)C(C)(C)[C@@H]1C[C@@H]4O`, the outcome in the experiment with SMMC-7721 [1] and in the experiment with A549 [5] was inactive. Further, the IC50 with HeLa [4] was found to be 7.9 µM.

On to `CC[C@@]1(O)C(=O)OCc2c1cc1n(c2=O)Cc2cc3ccccc3nc2-1` [CAMPTOTHECIN], for which, in the experiment on SMMC-7721 [6], the IC50 worked out at 0.003 µM.

As for `O=C1c2ccccc2C(=O)c2cc(CO)c(O)cc21`, the outcome with SMMC-7721 [1] and in the experiment with A549 [5] was inactive. For the same molecule, the IC50 in the experiment on HeLa [4] was determined as 3 µM.

On to `COC1=CC(=O)c2ccccc2C1=O` [2-Methoxy-1,4-naphthoquinone], for which the MIC50 in the experiment with Candida albicans came out at 16 µM (≈ 3.01 µg/mL). In the experiment with SMMC-7721 [6], this molecule came in with an IC50 of 4.3 µM. For the same molecule, the result in the experiment on Staphylococcus aureus, in the experiment with HeLa [3] and with A549 [5] was inactive.
